M5 ag = CHRM5 agonism in calcium assay; P08912; CHO-K1 hM5 cells, Fluo-8 calcium fluorescence; 0% DMSO wells, 100% maximal acetylcholine response; activation, % at 3 µM; 360,000 tested, 0.19% active; AID 624037;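 active = activation above the run's mean over test compounds plus 3 SD, cut at about 23% in these data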;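 also: signal is peak over basal fluorescence ratio across the kinetic read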
Target sequence (P08912 whole entry, looked up): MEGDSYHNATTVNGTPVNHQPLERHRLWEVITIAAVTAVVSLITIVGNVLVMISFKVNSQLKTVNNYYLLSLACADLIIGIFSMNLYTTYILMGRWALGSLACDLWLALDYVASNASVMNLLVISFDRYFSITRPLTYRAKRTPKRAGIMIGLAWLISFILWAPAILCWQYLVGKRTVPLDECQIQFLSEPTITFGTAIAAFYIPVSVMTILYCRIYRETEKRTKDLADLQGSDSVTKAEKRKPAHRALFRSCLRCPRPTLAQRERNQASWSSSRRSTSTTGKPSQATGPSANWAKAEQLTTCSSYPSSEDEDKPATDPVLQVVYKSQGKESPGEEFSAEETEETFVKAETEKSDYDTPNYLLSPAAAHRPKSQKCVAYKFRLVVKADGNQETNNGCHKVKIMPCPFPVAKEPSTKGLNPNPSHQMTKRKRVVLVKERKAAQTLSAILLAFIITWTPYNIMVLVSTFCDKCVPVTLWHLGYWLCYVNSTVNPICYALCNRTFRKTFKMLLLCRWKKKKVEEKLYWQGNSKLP
CHRM1 agonist = agonists of human M1 muscarinic receptor. P11229. CHO-K1 hM1, Fluo-8 calcium fluorescence, agonist mode; 0% DMSO, 100% acetylcholine EC100. activation, % at 3 µM. 360,000 tested, 0.33% active. AID 588814;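 active = activation above the run's mean compound activation plus 3 SD, cut at about 16% in these data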;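 also: peak over basal fluorescence ratio within a 140 s kinetic read after compound addition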
CHRM5 antagonist = CHRM5 antagonism in calcium assay. inhibition, % at 3 µM. CHO-hM5 cells, Fluo-8 calcium fluorescence, ACh EC80. 360,000 tested, 0.59% active. P08912;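 active = inhibition above a per-plate cutoff, the mean of that plate's test compounds plus 3 SD, cut at about 27% in these data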;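 also: 0% = acetylcholine EC80 with DMSO and 100% = DMSO without agonist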
M1 antag = blocks human M1 muscarinic receptor. P11229. CHO-K1 hM1, Fluo-8 calcium fluorescence, ACh EC80 antagonist. inhibition, % at 3 µM. 360,000 tested, 1.3% active. AID 588852;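 active = percent inhibition above its own plate's cutoff, namely the mean of that plate's compound wells plus 3 SD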;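 also: peak over basal fluorescence ratio during 140 s after agonist addition; 0% = ACh EC80 plus DMSO and 100% = DMSO alone without agonist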
CHRM5 PAM = CHRM5 positive allosteric modulation; P08912; AID 624038; 360,000 tested, 0.3% active; CHO-K1 hM5, Fluo-8 calcium, ACh EC20 PAM; 0% = ACh EC20, 100% = ACh EC100; activation, % at 3 µM;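 active = activation above the run cutoff, the mean activation of all test compounds plus 3 SD, cut at about 18% in these data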
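Assay system – human M5 receptor in CHO-K1 cells · Read-out – % activation, ACh-normalized · Technique – Fluo-8 calcium fluorescence · Dosing – single-point, 3 µM nominal · Incubation – Fluo-8 loading 80 min at 37 °C plus 30 min room temperature · Repeats – singlicate, one well per test compound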
M1 PAM = potentiates human M1 receptor response to acetylcholine; activation, % at 3 µM; 360,000 tested, 0.088% active; CHO-K1 hM1, Fluo-8 calcium fluorescence, ACh EC20; 0% = ACh EC20, 100% = maximal ACh; P11229; in the data active = activation above about 19%, passing the limit was not always enough
The depositor's hits bear a star. In the library only some 2.2% were active in any assay of this set; here they are far more common.

SMILES	M5 ag	CHRM1 agonist	CHRM5 antagonist	M1 antag	CHRM5 PAM	M1 PAM
CC(C(=O)Nc1ccccc1)N(C)Cc1cccs1 (configuration not stated)	-2	-6	9	5	-1	-2
CCCN1CCN(CCCNC(=O)c2cc3c(=O)[nH]c4ccccc4c3s2)CC1	1	21*	-1	12	10	-7
Cc1cc(C)cc(N(CCC#N)C(=O)CSC2=Nc3ccccc3C3CC=NN23)c1 (configuration not stated)	24*	-6	-3	15	13	-2
Cc1ccc(C)c(N2CCN(C(=O)C(Cc3ccccc3)n3cccc3)CC2)c1 (configuration not stated)	42*	-2	2	-3	-24	-4
CCCCn1c(N)c(N(CC(C)C)C(=O)CCNC(=O)c2ccccc2Cl)c(=O)[nH]c1=O	-1	-4	6	-2	3	2
CCOC(=O)c1ccc(NC(=O)C2CCCN(S(=O)(=O)c3ccc(F)cc3)C2)cc1 (configuration not stated)	0	2	32*	48*	-22	-17
O=C(Cc1cccs1)Nc1ccccc1F	-3	-4	6	-6	-4	0
Cc1ccc(C(=O)NNC(=S)NC(=O)COc2ccccc2)cc1	0	0	7	11	-5	-8
CC(=O)Nc1c(NCC(C)C)c2ccccc2oc1=O	1	-2	-1	-5	3	6
COc1ccc2c(c1)CCN(C(=O)CCl)C2C1C(=O)CCCC1=O (configuration not stated)	7	25*	10	13	-4	-18
O=[N+]([O-])c1cc(S(=O)(=O)N2CCCC2)ccc1SCCO	-1	-6	13	-1	-10	7
CC1(C)C2C(Cl)(Cl)C2(C)c2ccccc2N1C=O (configuration not stated)	-3	-3	6	-9	0	8
COc1cc(/C=N/N(C)C)cc(Br)c1O	2	-1	-3	-24	11	23*
CC(=O)NC1CCCN(O)C(=O)/C=C(\C)CCOC(=O)C(NC(C)=O)CCCN(O)C(=O)/C=C(\C)CCOC(=O)C(NC(C)=O)CCCN(O)C(=O)/C=C(\C)CCOC1=O (configuration not stated)	2	0	6	-9	-6	9
N#C/C(=C/c1ccc(N2CCCCC2)o1)C(=O)Nc1ccc(Cl)cc1	56*	102*	55*	68*	-26	-32
Cc1cc(Nc2cnc3ccccc3n2)n(-c2ccccc2)n1	-3	1	-1	-1	1	10
CC(C)(C)C(=O)NC(=S)NNC(=O)c1ccc(Cl)cc1Cl	98*	117*	36*	87*	-33	-24
CC(=O)c1cccc(NS(=O)(=O)c2ccc(-c3cnc(C4CC4)o3)cc2)c1	6	4	20	32*	-16	-12
COc1ccc(NC(=O)CC2(CC(=O)N3CCOCC3)CCCC2)cc1Cl	4	-8	-3	56*	3	-17
COc1ccccc1CNc1nc(NCc2ccccc2OC)c2sccc2n1	3	-2	25	31*	-14	-18
Cc1ccccc1Nc1c(-c2ccc(N3CCOCC3)cc2)nc2cnccn12	1	-1	1	-10	4	6
N#C/C(=C/c1ccc(N2CCOCC2)o1)C(=O)NC1CCCCC1	31*	10	16	2	-9	3
Cc1ccccc1NC(=O)CC1C(=O)Nc2ccccc2N1CC(=O)N(C)C1CCS(=O)(=O)C1 (configuration not stated)	2	-3	3	17	0	-10
CCCCn1nnnc1SCC(=O)NC1CCCCC1	-2	-1	4	0	0	2
CC(C)NC(=O)Nc1ccc2c(c1)C(=O)N([C@H](C)CO)C[C@@H](C)[C@@H](CN(C)C(=O)NC1CCCCC1)O2	3	2	-1	-18	0	8
SMILES	M5 ag	CHRM1 agonist	CHRM5 antagonist	M1 antag	CHRM5 PAM	M1 PAM
COc1ccc(C(=O)NC(=S)Nc2ccc3[nH]c(=O)[nH]c3c2)c(OC)c1	-3	-1	-3	-9	-1	6
Nc1c(-c2ccccc2)n[nH]c1-c1ccccc1	1	-14	-2	104*	-1	-37
C#CCSc1nnc(-c2cc3c(C(F)(F)F)nn(C)c3s2)n1C	3	-3	-3	-10	1	12
COCCn1c(SCC(=O)Nc2ccc3[nH]c(=O)[nH]c3c2)nc2ccccc21	-6	-8	13	38*	5	-18
Cc1cccc(N2C(=O)c3cccc4c(N)ccc(c34)C2=O)c1	380*	108*	51*	43*	-31	-27
CC(C)(C)Nc1nc(-c2ccc3c(c2)CCN3C(=O)C2CC2)cs1	-2	-1	7	-5	0	1
CN(C(=O)c1ccc(NC(=O)Cc2ccc(NC(=O)C3CCN(C(=O)C4CCCC4)CC3)cc2)cc1)C1CCCC1	0	-4	2	-11	-2	5
CCOc1ccccc1-c1c2cc(O)c(=O)cc-2oc2cc(O)c(O)cc12	8	17*	6	1	-3	-4
Cc1ccc(S(=O)(=O)Nc2cc(=O)[nH]c(SCc3ccc(Cl)cc3)n2)cc1	18	39*	-2	1	-8	-15
Cc1noc(NS(=O)(=O)c2ccc(NC(=O)c3cc4ccccc4o3)cc2)c1C	-1	-3	0	-17	-1	9
CCOc1ccc(CN2CCC(n3nccc3NC(=O)c3ccccc3OC)CC2)cc1	-5	0	-8	-13	6	2
c1ccc2c(c1)[nH]c1ccccc12	-2	-12	2	-9	0	0
O=[N+]([O-])c1ccc(N2CCN(Cc3ccccc3)CC2)s1	-7	-6	-10	-30	7	24
Cc1ccc(NC(=O)CSc2nnnn2-c2ccc3c(c2)OCO3)cc1C	-1	-1	1	-3	2	7
O=[N+]([O-])c1cccc(COc2ccc(CN3CCCC3)cc2)c1	-4	-8	6	59*	-13	-30
CC1CN(C(=O)c2ccc(NS(=O)(=O)c3ccc(C(C)(C)C)cc3)cc2)CC(C)O1 (configuration not stated)	48*	39*	2	19	-4	-3
O=c1c2cc(Br)ccc2nc2n1CCCCC2	-17	-4	1	86*	-27	-20
